The source made the active and inactive calls.
How the values were obtained:
Mus musculus [1] = species: Mus musculus; assay: Compound was evaluated for the analgesic activity by mouse hotplate assay at the doses of 0.62 and 6.2; No significant effect observed at the doses tested; format: functional, organism-based
[2] = target: Neuronal acetylcholine receptor; assay: Compound was evaluated for its ability to displace [3H]-cytisine binding from high-affinity Nicotinic acetylcholine receptor in rat brain (principally the alpha4-beta2 nAChR subtype); format: tissue-based
Procedure, shortened: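 Displacement of [3H]cytisine from rat whole-brain membranes, principally α4β2 sites.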

[3] = target: T1, Neuronal acetylcholine receptor subunit alpha-3 (Homo sapiens, UniProt P32297); assay: Functional activation of human sympathetic ganglionic type nAChRs in IMR-32 cells containing alpha-3 subtype; format: cell-based
Procedure, shortened: (§1)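 86Rb+ efflux measured in the human neuroblastoma line IMR-32 (ganglionic-like, α3-containing nAChRs). Intrinsic activity is the maximum response as percent of the response to 100 μM (S)-nicotine. Values are means ± SEM, n ≥ 3.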

[4] = target: T1, Neuronal acetylcholine receptor subunit alpha-3; assay: Intrinsic activity against human sympathetic ganglionic type nAChRs in IMR-32 cells containing alpha-3 subtype; format: functional, cell-based; procedure, shortened: as §1
[5] = target: T2, Neuronal acetylcholine receptor subunit alpha-7 (Homo sapiens, UniProt P36544); assay: Compound was evaluated for functional activation from channel currents at human Nicotinic acetylcholine receptor alpha-7 expressed in oocytes.; format: cell-based, Oocyte
[6] = target: T2, Neuronal acetylcholine receptor subunit alpha-7; assay: Compound was evaluated for its ability to displace [125I]alpha-bungarotoxin (alpha-BgT) from K28 cells expressing human Nicotinic acetylcholine receptor alpha7; format: cell-based
Procedure, shortened: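 Displacement of [125I]-α-bungarotoxin from K28 cells expressing human α7 homomers. Ki values are means ± SEM, n ≥ 3.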

[7] = target: Acetylcholine receptor subunit alpha (Torpedo californica, UniProt P02710); assay: Compound was evaluated for its ability to displace [125 I]alpha-bungarotoxin (alpha-BgT) from torpedo alpha1-beta1-[…] electroplax
Procedure, shortened: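 Displacement of [125I]-α-bungarotoxin from Torpedo electroplax membranes (α1β1γδ). Ki values are means ± SEM, n ≥ 3.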

Mus musculus [8] = species: Mus musculus; assay: Compound was evaluated for the analgesic activity by mouse hotplate assay at the dose 0.1; No significant effect observed at the doses tested; format: functional, organism-based
[9] = target: Neuronal acetylcholine receptor; alpha4/beta2 (Homo sapiens, UniProt P17787+P43681); assay: Compound was evaluated for its ability to displace [3H]cytisine from K177 cells expressing human Nicotinic acetylcholine receptor alpha4-beta2; format: cell-based
Procedure, shortened: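 Displacement of [3H]cytisine from K177 cells expressing human α4β2 nAChRs. Ki values are means ± SEM, n ≥ 3.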

K177 cell line = assay: Compound was evaluated for functional activation to [86Rb+] efflux from human K177 cells expressing recombinant alpha4-beta2 receptors.; format: cell-based
Procedure, shortened: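 86Rb+ efflux measured from K177 cells expressing recombinant human α4β2 receptors. Intrinsic activity is given as percent of the maximal response to 100 μM (S)-nicotine. Values are means ± SEM, n ≥ 3.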

Canis familiaris [10] = assay: Compound was evaluated for increase in diastolic blood pressure (BP) in dog at 10 nM/Kg when administered intravenously; format: functional, Canis lupus familiaris, Artery
Procedure, shortened: (§2)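 Male beagle dogs under pentobarbital anesthesia (35 mg/kg iv, then 5 mg/kg/h iv infusion), ventilated with room air. Blood pressure was recorded by a micromanometer catheter passed via the carotid artery into the left ventricle.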

Canis familiaris [11] = assay: Compound was evaluated for increase in heart rate (HR) in dog at 10 nM/Kg when administered intravenously; format: functional, Canis lupus familiaris; procedure, shortened: as §2
Mus musculus [12] = species: Mus musculus; assay: Compound was evaluated for the analgesic activity by mouse hotplate assay at the doses of 0.062 and 0.62; format: functional
Mus musculus [13] = assay: Minimum intraperitoneal effective dose for abdominal constriction in mouse; format: functional, Abdomen
Procedure, shortened: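 Mice, 10 per dose group, received compound ip in 0.9% saline, 10 mL/kg, 30 min before ip phenyl-p-quinone (68 μmol/kg in 5% EtOH). Writhing was scored over a 10-min window starting 5 min after the irritant. The read-out was the reduction in the number of responders versus the saline group.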

Mus musculus [14] = species: Mus musculus; assay: Minimum peroral effective dose for analgesic activity was determined by mouse hot plate assay; format: functional
Procedure, shortened: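 Mouse hot plate at 55 °C with 8 mice per dose. Drug in 0.9% saline was given po, 10 mL/kg, 30 min before testing, over a range of 0.19–6.2 μmol/kg. MED is the lowest dose that increases latency to the tenth jump versus saline, with a 180 s cutoff.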

[15] = Compound was evaluated for functional activation to [86Rb+] efflux From human medulloblastoma cell line TE671 expressing recombinant alpha-1-beta-1-gamma delta receptors.; conditions: TE-671
Procedure, shortened: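 86Rb+ efflux measured from the human medulloblastoma line TE671. Intrinsic activity is given as percent of the maximal response to 1 mM (S)-nicotine. Values are means ± SEM, n ≥ 3.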

T1 sequence (P32297 whole entry): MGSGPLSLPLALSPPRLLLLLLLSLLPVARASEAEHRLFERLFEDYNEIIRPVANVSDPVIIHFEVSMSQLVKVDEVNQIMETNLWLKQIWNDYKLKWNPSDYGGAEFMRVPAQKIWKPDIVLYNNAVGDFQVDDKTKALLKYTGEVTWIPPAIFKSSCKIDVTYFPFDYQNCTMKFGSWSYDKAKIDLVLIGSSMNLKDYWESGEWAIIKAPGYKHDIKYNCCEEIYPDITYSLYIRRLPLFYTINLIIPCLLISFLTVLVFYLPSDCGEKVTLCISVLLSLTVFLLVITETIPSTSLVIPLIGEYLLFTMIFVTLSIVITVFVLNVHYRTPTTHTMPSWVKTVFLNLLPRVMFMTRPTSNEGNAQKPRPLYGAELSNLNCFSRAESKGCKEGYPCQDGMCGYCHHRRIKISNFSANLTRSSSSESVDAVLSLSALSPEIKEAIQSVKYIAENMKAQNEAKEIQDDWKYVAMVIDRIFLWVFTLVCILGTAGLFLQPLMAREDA
T2 sequence (P36544 whole entry): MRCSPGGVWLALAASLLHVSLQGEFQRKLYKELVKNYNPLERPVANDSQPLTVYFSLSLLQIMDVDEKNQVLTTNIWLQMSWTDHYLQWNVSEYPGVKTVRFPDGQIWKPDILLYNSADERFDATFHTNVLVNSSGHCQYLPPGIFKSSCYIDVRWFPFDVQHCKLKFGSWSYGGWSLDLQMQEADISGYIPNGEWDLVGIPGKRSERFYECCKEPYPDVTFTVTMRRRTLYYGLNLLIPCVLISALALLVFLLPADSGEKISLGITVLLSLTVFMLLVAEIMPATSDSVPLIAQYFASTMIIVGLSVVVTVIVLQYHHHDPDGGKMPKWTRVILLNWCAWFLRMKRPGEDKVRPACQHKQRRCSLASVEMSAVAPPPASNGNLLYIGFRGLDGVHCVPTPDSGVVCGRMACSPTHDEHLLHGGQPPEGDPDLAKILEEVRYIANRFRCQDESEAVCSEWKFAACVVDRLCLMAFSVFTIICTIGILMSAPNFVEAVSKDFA
Chain of Acetylcholine receptor subunit alpha (P02710 whole entry): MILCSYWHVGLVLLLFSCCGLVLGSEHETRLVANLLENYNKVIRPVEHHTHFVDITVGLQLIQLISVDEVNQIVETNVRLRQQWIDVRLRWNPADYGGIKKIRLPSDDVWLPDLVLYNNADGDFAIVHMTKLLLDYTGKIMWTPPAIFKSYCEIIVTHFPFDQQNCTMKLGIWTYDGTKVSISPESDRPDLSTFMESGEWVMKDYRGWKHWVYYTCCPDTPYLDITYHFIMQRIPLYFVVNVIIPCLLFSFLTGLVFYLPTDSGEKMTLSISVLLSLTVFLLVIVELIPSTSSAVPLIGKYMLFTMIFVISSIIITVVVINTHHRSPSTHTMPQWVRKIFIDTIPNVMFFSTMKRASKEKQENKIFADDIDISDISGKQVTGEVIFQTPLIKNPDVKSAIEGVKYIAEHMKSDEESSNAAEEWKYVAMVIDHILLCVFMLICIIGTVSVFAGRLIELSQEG
Chain of Neuronal acetylcholine receptor; alpha4/beta2 (P17787 whole entry): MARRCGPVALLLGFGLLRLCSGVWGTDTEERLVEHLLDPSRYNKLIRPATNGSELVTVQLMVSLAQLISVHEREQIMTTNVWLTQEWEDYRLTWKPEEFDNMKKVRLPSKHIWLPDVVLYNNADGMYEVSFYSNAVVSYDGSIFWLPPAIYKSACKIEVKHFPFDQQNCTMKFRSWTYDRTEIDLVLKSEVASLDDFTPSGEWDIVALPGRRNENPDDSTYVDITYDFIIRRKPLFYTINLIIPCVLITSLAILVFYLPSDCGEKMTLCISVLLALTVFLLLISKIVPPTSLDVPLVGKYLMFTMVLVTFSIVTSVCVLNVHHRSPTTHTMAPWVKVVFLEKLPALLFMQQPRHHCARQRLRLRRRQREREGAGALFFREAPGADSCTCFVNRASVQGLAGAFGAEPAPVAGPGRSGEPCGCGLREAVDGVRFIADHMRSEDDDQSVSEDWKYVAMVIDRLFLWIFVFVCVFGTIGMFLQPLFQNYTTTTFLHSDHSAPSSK
Chain of Neuronal acetylcholine receptor; alpha4/beta2 (P43681 whole entry): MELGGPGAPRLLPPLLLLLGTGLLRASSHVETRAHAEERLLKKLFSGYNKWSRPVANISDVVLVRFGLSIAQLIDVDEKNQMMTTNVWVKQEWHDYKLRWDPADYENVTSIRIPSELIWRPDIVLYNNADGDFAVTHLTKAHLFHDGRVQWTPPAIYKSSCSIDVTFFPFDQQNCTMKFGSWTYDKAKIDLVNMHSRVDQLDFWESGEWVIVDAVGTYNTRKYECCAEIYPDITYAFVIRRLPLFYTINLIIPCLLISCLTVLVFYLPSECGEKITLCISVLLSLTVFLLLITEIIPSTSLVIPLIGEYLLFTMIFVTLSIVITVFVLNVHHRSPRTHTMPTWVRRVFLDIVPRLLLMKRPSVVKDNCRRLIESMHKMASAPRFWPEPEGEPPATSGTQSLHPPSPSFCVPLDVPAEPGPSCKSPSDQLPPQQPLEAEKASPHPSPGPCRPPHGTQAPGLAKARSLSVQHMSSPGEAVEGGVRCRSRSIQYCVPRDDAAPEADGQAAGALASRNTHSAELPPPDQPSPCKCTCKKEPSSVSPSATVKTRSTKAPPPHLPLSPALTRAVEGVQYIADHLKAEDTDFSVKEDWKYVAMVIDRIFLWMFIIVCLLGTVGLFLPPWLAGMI

| Structure (SMILES) | MED (Mus musculus [1]) | Ki [2] | EC50 [3] | IA [4] | Ki [7] | further results |
| --- | --- | --- | --- | --- | --- | --- |
| Clc1ccc(OC[C@H]2CCCN2)cn1 | inactive | 0.09 nM | 500 nM | 110% | – | – |
| c1cncc(OC[C@H]2CCN2)c1 | inactive | – | 1100 nM | 116% | 384 nM | EC50 [5]: 36000 nM; Ki [6]: 1270 nM |
| Clc1ccc(OC[C@@H]2CCCN2)cn1 | inactive | 0.45 nM | 1190 nM | 104% | – | – |
| CN1CC[C@H]1COc1ccc(Cl)nc1 | inactive | 1.6 nM | 28900 nM | 43% | – | – |
| Clc1ccc(C2CC3CCC2N3)cn1 (racemic) | – | – | – | 156% | – | MED (Mus musculus [8]): inactive |
| c1cncc(OC[C@@H]2CCN2)c1 | inactive | – | 700 nM | 113% | 314 nM | Ki [9]: 0.04 nM; EC50 (K177 cell line; Homo sapiens, K177): 700 nM |
| Clc1ccc(OCC2CCN2)cn1 (single isomer, unassigned) [TEBANICLINE] | – | 0.04 nM | 200 nM | 116% | 10000 nM | BP (Canis familiaris [10]): 23.2 mmHg; HR (Canis familiaris [11]): 7.8 beats min-1; MED (Mus musculus [12]): 0.62 µM/kg; MED (Mus musculus [13]): 0.19 µM/kg; MED (Mus musculus [14]): 6.2 µM/kg; EC50 [5]: 56000 nM; Ki [6]: 2060 nM; Ki [9]: 0.055 nM; EC50 [15]: 36000 nM; EC50 (K177 cell line; k177): 270 nM |
